From ChEMBL document CHEMBL1671631, “Staphylococcus aureus PBP4 is essential for beta-lactam resistance in community-acquired methicillin-resistant strains” (2008)
Converted amounts (≈) assume the structure as drawn.

Columns and labels:
Staphylococcus aureus [1] = assay: Antimicrobial activity against wild type hospital-acquired methicillin-resistant Staphylococcus aureus COL serotype USA500 by microdilution method; format: functional
Summary of the method: (§1)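 Broth microdilution MIC per CLSI guidelines, inoculum 5 x 10^5 CFU/ml, confirmed by plating serial dilutions. Run in triplicate; three independent clones per mutant. Reported as the median of at least three independent experiments. MBC: clear wells plated onto drug-free tryptic soy agar, 37°C, 24 and 48 h. pEPSA5-carrying strains tested with and without xylose, no chloramphenicol.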

Staphylococcus aureus [2] = assay: Antimicrobial activity against wild type hospital-acquired methicillin-resistant Staphylococcus aureus COL after 48 hrs by microdilution method; format: functional
Staphylococcus aureus [3] = assay: Antimicrobial activity against wild type hospital-acquired methicillin-resistant Staphylococcus aureus 252 after 48 hrs by microdilution method; format: functional; details: Staphylococcus aureus, 252, 48 h
[4] = Antimicrobial activity against hospital-acquired pbp4-deficient Staphylococcus aureus Mu50 serotype USA100 by microdilution method; format: functional, Staphylococcus aureus subsp. aureus Mu50; summary of the method: as §1
Staphylococcus aureus [5] = assay: Antimicrobial activity against wild type hospital-acquired methicillin-resistant vancomycin-intermediate Staphylococcus aureus Mu50 after 48 hrs by microdilution method; format: functional; details: Mu50, 48 h
Staphylococcus aureus [6] = assay: Antimicrobial activity against hospital-acquired pbp4-deficient Staphylococcus aureus COL serotype USA500 by microdilution method; format: functional; summary of the method: as §1
Staphylococcus aureus [7] = assay: Antimicrobial activity against community-acquired pbp4-deficient Staphylococcus aureus MW2 serotype USA400 by microdilution method; format: functional; summary of the method: as §1
[8] = Antimicrobial activity against wild type hospital-acquired methicillin-resistant Staphylococcus aureus N315 serotype USA100 by microdilution method; format: functional, Staphylococcus aureus subsp. aureus N315; summary of the method: as §1
Staphylococcus aureus [9] = assay: Antimicrobial activity against hospital-acquired pbp3/4-deficient Staphylococcus aureus COL serotype USA500 by microdilution method; format: functional; summary of the method: as §1
[10] = Antimicrobial activity against wild type hospital-acquired methicillin-resistant vancomycin-intermediate Staphylococcus aureus Mu50 serotype USA100 by microdilution method; format: functional, Staphylococcus aureus subsp. aureus Mu50; summary of the method: as §1
Staphylococcus aureus [11] = assay: Antimicrobial activity against wild type community-acquired methicillin-resistant Staphylococcus aureus USA300 after 48 hrs by microdilution method; format: functional; details: USA300, 48 h
Staphylococcus aureus [12] = assay: Antimicrobial activity against community-acquired pbp3-deficient Staphylococcus aureus MW2 serotype USA400 by microdilution method; format: functional; summary of the method: as §1
Staphylococcus aureus [13] = assay: Antimicrobial activity against community-acquired pbp4::pbp4-deficient Staphylococcus aureus USA300 by microdilution method; format: functional; summary of the method: as §1
Staphylococcus aureus [14] = assay: Antimicrobial activity against wild type community-acquired methicillin-resistant Staphylococcus aureus MW2 (USA400) after 48 hrs by microdilution method; format: functional
[15] = Antimicrobial activity against hospital-acquired pbp4-deficient Staphylococcus aureus N315 serotype USA100 by microdilution method; format: functional, Staphylococcus aureus subsp. aureus N315
Summary of the method: (§2)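 Broth microdilution MIC per CLSI guidelines, inoculum 5 x 10^5 CFU/ml, confirmed by plating serial dilutions. Run in triplicate; three independent clones per mutant. Reported as the median of at least three independent experiments.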

Staphylococcus aureus [16] = assay: Antimicrobial activity against wild type community-acquired methicillin-resistant Staphylococcus aureus MW2 ex serotype USA400 by microdilution method; format: functional; summary of the method: as §2
Staphylococcus aureus [17] = assay: Antimicrobial activity against community-acquired pbp4::pbp4-deficient Staphylococcus aureus MW2 serotype USA400 by microdilution method; format: functional; summary of the method: as §1
Staphylococcus aureus [18] = assay: Antimicrobial activity against community-acquired pbp3/4-deficient Staphylococcus aureus MW2 ex serotype USA400 by microdilution method; format: functional; summary of the method: as §1
Staphylococcus aureus [19] = assay: Antimicrobial activity against community-acquired pbp3-deficient Staphylococcus aureus MW2 ex serotype USA400 by microdilution method; format: functional; summary of the method: as §2
Staphylococcus aureus [20] = assay: Antimicrobial activity against wild type community-acquired methicillin-resistant Staphylococcus aureus MW2 serotype USA400 by microdilution method; format: functional; summary of the method: as §1
Staphylococcus aureus [21] = assay: Antimicrobial activity against community-acquired pbp4-deficient Staphylococcus aureus USA300 by microdilution method; format: functional; summary of the method: as §1
Staphylococcus aureus [22] = assay: Antimicrobial activity against community-acquired pbp4-deficient Staphylococcus aureus MW2 ex serotype USA400 by microdilution method; format: functional; summary of the method: as §1
Staphylococcus aureus [23] = assay: Antimicrobial activity against hospital-acquired pbp3-deficient Staphylococcus aureus COL serotype USA500 by microdilution method; format: functional; summary of the method: as §1
Staphylococcus aureus [24] = assay: Antimicrobial activity against wild type community-acquired methicillin-resistant Staphylococcus aureus USA300 by microdilution method; format: functional; summary of the method: as §1
Staphylococcus aureus [25] = assay: Antimicrobial activity against community-acquired pbp3/4-deficient Staphylococcus aureus MW2 serotype USA400 by microdilution method; format: functional; summary of the method: as §1
Staphylococcus aureus [26] = assay: Antimicrobial activity against community-acquired pbp4-deficient Staphylococcus aureus MW2 serotype USA400 by microdilution method relative to wild type; format: functional
Summary of the method: (§3)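 Broth microdilution MIC per CLSI, inoculum 5 x 10^5 CFU/ml, inoculum confirmed by plating serial dilutions. Three independent clones tested per mutant, each in triplicate. Reported value is the median of at least three independent experiments. MBC obtained by plating clear wells onto drug-free tryptic soy agar, incubated 37°C for 24 and 48 h.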

Staphylococcus aureus [27] = assay: Antimicrobial activity against community-acquired pbp4-deficient Staphylococcus aureus USA300 by microdilution method relative to wild type; format: functional; summary of the method: as §3

Row | Structure (SMILES) | MIC (Staphylococcus aureus [1]) | MBC (Staphylococcus aureus [2]) | MBC (Staphylococcus aureus [3]) | MIC [4] | MBC (Staphylococcus aureus [5]) | MIC (Staphylococcus aureus [6]) | MIC (Staphylococcus aureus [7]) | MIC [8] | MIC (Staphylococcus aureus [9]) | MIC [10] | MBC (Staphylococcus aureus [11]) | MIC (Staphylococcus aureus [12]) | MIC (Staphylococcus aureus [13]) | MIC (Staphylococcus aureus [17]) | MIC (Staphylococcus aureus [18]) | MIC (Staphylococcus aureus [21]) | MIC (Staphylococcus aureus [22]) | MIC (Staphylococcus aureus [23]) | MIC (Staphylococcus aureus [24]) | MIC (Staphylococcus aureus [25]) | further results
1 | CO[C@@]1(NC(=O)Cc2cccs2)C(=O)N2C(C(=O)O)=C(COC(N)=O)CS[C@@H]21 [CEFOXITIN] | 128 µg/mL (≈ 299 µM) | > 256 µg/mL | > 256 µg/mL | 256 µg/mL (≈ 599 µM) | > 256 µg/mL | 128 µg/mL (≈ 299 µM) | 64 µg/mL (≈ 150 µM) | 64 µg/mL (≈ 150 µM) | 128 µg/mL (≈ 299 µM) | 256 µg/mL (≈ 599 µM) | > 256 µg/mL | 64 µg/mL (≈ 150 µM) | 64 µg/mL (≈ 150 µM) | 64 µg/mL (≈ 150 µM) | 32 µg/mL (≈ 74.9 µM) | 64 µg/mL (≈ 150 µM) | 16 µg/mL (≈ 37.4 µM) | 128 µg/mL (≈ 299 µM) | 64 µg/mL (≈ 150 µM) | 64 µg/mL (≈ 150 µM) | MBC (Staphylococcus aureus [14]): > 256 µg/mL; MIC [15]: 64 µg/mL (≈ 150 µM); MIC (Staphylococcus aureus [16]): 16 µg/mL (≈ 37.4 µM); MIC (Staphylococcus aureus [19]): 32 µg/mL (≈ 74.9 µM); MIC (Staphylococcus aureus [20]): 64 µg/mL (≈ 150 µM)
2 | CCOc1ccc2ccccc2c1C(=O)N[C@@H]1C(=O)N2[C@@H]1SC(C)(C)[C@@H]2C(=O)O [NAFCILLIN] | 64 µg/mL (≈ 154 µM) |  |  | 256 µg/mL (≈ 618 µM) |  | 64 µg/mL (≈ 154 µM) | 1 µg/mL (≈ 2.41 µM) | 64 µg/mL (≈ 154 µM) | 64 µg/mL (≈ 154 µM) | 256 µg/mL (≈ 618 µM) |  | 16 µg/mL (≈ 38.6 µM) | 16 µg/mL (≈ 38.6 µM) | 16 µg/mL (≈ 38.6 µM) | 1 µg/mL (≈ 2.41 µM) | 1 µg/mL (≈ 2.41 µM) | 1 µg/mL (≈ 2.41 µM) | 64 µg/mL (≈ 154 µM) | 16 µg/mL (≈ 38.6 µM) | 1 µg/mL (≈ 2.41 µM) | fold change (FC) (Staphylococcus aureus [26]): 16; MIC [15]: 64 µg/mL (≈ 154 µM); MIC (Staphylococcus aureus [16]): 16 µg/mL (≈ 38.6 µM); MIC (Staphylococcus aureus [19]): 16 µg/mL (≈ 38.6 µM); MIC (Staphylococcus aureus [20]): 16 µg/mL (≈ 38.6 µM); fold change (FC) (Staphylococcus aureus [27]): 16
3 | Cc1onc(-c2ccccc2)c1C(=O)N[C@@H]1C(=O)N2[C@@H]1SC(C)(C)[C@@H]2C(=O)O [OXACILLIN] | 64 µg/mL (≈ 159 µM) | > 256 µg/mL | > 256 µg/mL | 256 µg/mL (≈ 638 µM) | > 256 µg/mL | 256 µg/mL (≈ 638 µM) | 4 µg/mL (≈ 9.96 µM) | 256 µg/mL (≈ 638 µM) | 256 µg/mL (≈ 638 µM) | 256 µg/mL (≈ 638 µM) | 256 µg/mL (≈ 638 µM) | 64 µg/mL (≈ 159 µM) | 64 µg/mL (≈ 159 µM) | 64 µg/mL (≈ 159 µM) | 1 µg/mL (≈ 2.49 µM) | 4 µg/mL (≈ 9.96 µM) | 2 µg/mL (≈ 4.98 µM) | 256 µg/mL (≈ 638 µM) | 64 µg/mL (≈ 159 µM) | 4 µg/mL (≈ 9.96 µM) | MBC (Staphylococcus aureus [14]): 256 µg/mL (≈ 638 µM); fold change (FC) (Staphylococcus aureus [27]): 16
